Measurements reported in ChEMBL document CHEMBL4024748, “Development of Potent Type I Protein Arginine Methyltransferase (PRMT) Inhibitors of Leukemia Cell Proliferation” (J Med Chem, 2017).
The source made the active and inactive calls. No cut-off for these calls is given here.

Legend:
[1] = biological target: Protein arginine N-methyltransferase 1 (Rattus norvegicus, UniProt Q63009); experiment: Inhibition of rat His-tagged PRMT1 (11 to 353 residues) expressed in Escherichia coli BL21(DE3) using biotinylated H4 peptide (1 to 21 residues) as substrate preincubated for 15 mins followed by substrate addition measured after 60 mins in presence of [3H]SAM by microbeta counting method
Protein arginine N-methyltransferase 1, sequence (Q63009 whole entry, the tested form may be a part): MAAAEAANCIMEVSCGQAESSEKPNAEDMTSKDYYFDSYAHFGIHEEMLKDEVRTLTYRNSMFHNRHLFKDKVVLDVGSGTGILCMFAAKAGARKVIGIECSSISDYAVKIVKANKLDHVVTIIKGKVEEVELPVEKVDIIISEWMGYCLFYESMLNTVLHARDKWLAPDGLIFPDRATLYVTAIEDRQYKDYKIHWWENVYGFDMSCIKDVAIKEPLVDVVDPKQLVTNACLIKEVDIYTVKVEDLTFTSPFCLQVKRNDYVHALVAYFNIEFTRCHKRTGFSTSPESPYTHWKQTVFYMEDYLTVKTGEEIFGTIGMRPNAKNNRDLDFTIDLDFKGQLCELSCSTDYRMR
How it was run: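 Radiometric assay in modified Tris buffer. His6-rPRMT1(11–353) preincubated with compound 15 min at RT, then substrate and [3H]-SAM added. Reaction 60 min at RT, stopped with cold stop solution, transferred to Flashplate for 60 min, washed with water/0.1% Tween-20, counted on Microbeta. IC50 from curve fit.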

[2] = biological target: Protein arginine N-methyltransferase 1 (Rattus norvegicus) (UniProt Q63009); experiment: Inhibition of rat His-tagged PRMT1 (11 to 353 residues) expressed in Escherichia coli BL21(DE3) at 100 uM using biotinylated H4 peptide (1 to 21 residues) as substrate by TR-FRET assay
Protein arginine N-methyltransferase 1 (Rattus norvegicus), sequence (Q63009 whole entry, looked up, the tested form may be a part): as the sequence (Q63009 whole entry, the tested form may be a part) above
How it was run: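 Single-point screen at 100 µM. His6-rPRMT1(11–353) expressed in E. coli BL21(DE3) and purified by Ni affinity then gel filtration. Biotinylated H4(1–21) methylated, then product detected with Eu-labelled anti-H4R3me2a antibody plus ULight-streptavidin by TR-FRET. Percent inhibition read.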

[3] = system: MV4-11; experiment: Cytotoxicity against human MV4-11 cells assessed as decrease in cell viability at 6.25 to 12.5 uM after 96 hrs by Cell-Titer Glo assay; format: functional, cell-based
How it was run: (§1)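 Cells kept at 37°C, 5% CO2, exposed to compound or DMSO control for 96 h. Viability read by CellTiter-Glo luminescence after 2 min shaking to lyse and 10 min at room temperature. Triplicate wells, normalised to control cells. For long-term growth, log-phase seeding densities; cells counted and replated to the starting density with fresh compound on days 4 and 8.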

[4] = biological target: Protein arginine N-methyltransferase 1 (Homo sapiens) (UniProt Q99873); experiment: Inhibition of PRMT1 in human MV411 cells assessed as reduction in arginine methylation after 48 hrs by Western blot analysis; format: cell-based
Protein arginine N-methyltransferase 1 (Homo sapiens), sequence (Q99873 whole entry, looked up): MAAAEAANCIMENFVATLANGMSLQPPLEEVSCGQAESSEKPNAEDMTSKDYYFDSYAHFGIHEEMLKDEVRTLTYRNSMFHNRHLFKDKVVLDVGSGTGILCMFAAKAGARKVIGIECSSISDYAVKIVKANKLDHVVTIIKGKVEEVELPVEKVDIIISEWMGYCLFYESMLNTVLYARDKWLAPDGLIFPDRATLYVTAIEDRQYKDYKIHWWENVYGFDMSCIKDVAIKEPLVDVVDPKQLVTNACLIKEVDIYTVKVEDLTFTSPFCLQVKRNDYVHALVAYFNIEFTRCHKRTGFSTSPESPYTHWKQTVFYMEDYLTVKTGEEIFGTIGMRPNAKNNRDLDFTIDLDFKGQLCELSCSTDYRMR
How it was run: (§2)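 MV4-11 cells treated with compound for 48 h. ADMA, SDMA and H4R3me2a read by western blot. Blots blocked in 5% nonfat milk in PBST, primary antibodies overnight at 4°C, HRP anti-rabbit secondary at 1:10000 for 1 h.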

[5] = system: MV4-11; experiment: Cell cycle arrest in human MV4-11 cells assessed as accumulation at G1 phase at 1.67 to 15 uM after 72 hrs by propidium iodide staining-based flow cytometry; format: functional
How it was run: (§3)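 MV4-11 cells in 6-well plates with compound or DMSO control, harvested at 72 h. Fixed overnight in 70% ethanol at 4°C, washed with PBS, stained 30 min at room temperature with propidium iodide/RNase buffer, analysed by flow cytometry. Mean ± SD of three replicates.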

[6] = system: MV4-11; experiment: Induction of apoptosis in human MV4-11 cells up to 15 uM after 96 hrs by annexin V-FITC/propidium iodide staining-based flow cytometric method; format: functional, cell-based
How it was run: (§4)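 MV4-11 cells in 6-well plates with compound or DMSO control, harvested at 96 h. Stained with an Annexin V-FITC apoptosis detection kit and analysed by flow cytometry. Mean ± SD of three replicates.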

[7] = system: MV4-11; experiment: Downregulation of HOXA9 mRNA levels in human MV4-11 cells up to 15 uM by qRT-PCR analysis; format: functional, cell-based
How it was run: (§5)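 MV4-11 cells treated with compound. mRNA measured by SYBR Green qRT-PCR with B2M as internal control. Fold change from ΔΔCt. Samples run in triplicate, mean ± SD.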

[8] = system: MV4-11; experiment: Downregulation of HOXA10 mRNA levels in human MV4-11 cells up to 15 uM by qRT-PCR analysis; format: functional, cell-based; how it was run: as §5
[9] = system: MV4-11; experiment: Downregulation of MEIS1 mRNA levels in human MV4-11 cells up to 15 uM by qRT-PCR analysis; format: functional, cell-based; how it was run: as §5
[10] = biological target: Protein arginine N-methyltransferase 1 (Rattus norvegicus) (UniProt Q63009); experiment: Binding affinity to rat His-tagged PRMT1 (11 to 353 residues) expressed in Escherichia coli BL21(DE3) at 200 uM by 1D 1H CPMG-NMR spectroscopic method
How it was run: (§6)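 Rat PRMT1 (11–353), N-His6, expressed in E. coli BL21(DE3) with 0.4 mM IPTG at 16°C. Purified by Ni affinity and Superdex200. NMR used 5 µM PRMT1 in phosphate buffer pH 7.4 (20 mM NaH2PO4, 20 mM Na2HPO4, 100 mM NaCl) in D2O. Ligand at 200 µM in 5% DMSO-d6. CPMG run with 5, 2 and 1 µM PRMT1, plus STD.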

[11] = biological target: Protein arginine N-methyltransferase 1 (Rattus norvegicus) (UniProt Q63009); experiment: Binding affinity to rat His-tagged PRMT1 (11 to 353 residues) expressed in Escherichia coli BL21(DE3) at 200 uM by STD-NMR spectroscopic method; how it was run: as §6
[12] = system: KOPN-8; experiment: Cytotoxicity against human KOPN8 cells assessed as decrease in cell viability after 96 hrs by Cell-Titer Glo assay; format: functional, cell-based; how it was run: as §1
[13] = system: KMS-11; experiment: Cytotoxicity against human KMS11 cells assessed as decrease in cell viability after 96 hrs by Cell-Titer Glo assay; format: functional, cell-based; how it was run: as §1
[14] = system: THP-1; experiment: Cytotoxicity against human THP1 cells assessed as decrease in cell viability after 96 hrs by Cell-Titer Glo assay; format: functional, cell-based; how it was run: as §1
[15] = system: RS4-11; experiment: Cytotoxicity against human RS4:11 cells assessed as decrease in cell viability after 96 hrs by Cell-Titer Glo assay; format: functional, cell-based; how it was run: as §1
[16] = system: RCH-ACV; experiment: Cytotoxicity against human RCH-ACV cells assessed as decrease in cell viability after 96 hrs by Cell-Titer Glo assay; format: functional, cell-based; how it was run: as §1
[17] = system: REH; experiment: Cytotoxicity against human REH cells assessed as decrease in cell viability after 96 hrs by Cell-Titer Glo assay; format: functional, cell-based; how it was run: as §1
[18] = system: U-937; experiment: Cytotoxicity against human U937 cells assessed as decrease in cell viability after 96 hrs by Cell-Titer Glo assay; format: functional, cell-based; how it was run: as §1
[19] = system: MRC5; experiment: Cytotoxicity against human MRC5 cells assessed as decrease in cell viability at 6.25 to 25 uM after 96 hrs by Cell-Titer Glo assay; format: cell-based; settings: mrc5, 96 h
How it was run: (§7)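 Normal HUV-EC-C, MRC-5 and RCTEC cells at 37°C, 5% CO2, given compound or DMSO control for 96 h. Viability by CellTiter-Glo luminescence after 2 min shaking and 10 min at room temperature. Triplicate wells, normalised to control cells.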

[20] = Cytotoxicity against human RCTEC cells assessed as decrease in cell viability at 6.25 to 25 uM after 96 hrs by Cell-Titer Glo assay; format: cell-based; how it was run: as §7
[21] = Cytotoxicity against human HUV-EC-C cells assessed as decrease in cell viability at 6.25 to 25 uM after 96 hrs by Cell-Titer Glo assay; format: cell-based; how it was run: as §7
[22] = system: MV4-11; experiment: Antiproliferative activity against human MV4-11 cells assessed as decrease in cell viability at 0.1 to 1000 uM by Cell-Titer Glo assay; format: functional, cell-based; settings: TDE = time-dependent effect; how it was run: as §1
[23] = system: MV4-11; experiment: Antiproliferative activity against human MV4-11 cells assessed as decrease in cell viability measured at day 12 by Cell-Titer Glo assay; format: functional, cell-based; settings: MV4-11, 288 h; how it was run: as §1
[24] = biological target: Protein arginine N-methyltransferase 1 (Homo sapiens) (UniProt Q99873); experiment: Inhibition of PRMT1 in human MV411 cells assessed as reduction in ADMA levels after 48 hrs by Western blot analysis; format: cell-based; how it was run: as §2
[25] = biological target: Protein arginine N-methyltransferase 1 (Homo sapiens) (UniProt Q99873); experiment: Inhibition of PRMT1 in human MV411 cells assessed as increase in SDMA levels after 48 hrs by Western blot analysis; format: cell-based; how it was run: as §2
[26] = system: MV4-11; experiment: Cell cycle arrest in human MV4-11 cells assessed as accumulation at G1 phase after 72 hrs by propidium iodide staining-based flow cytometry; format: functional; how it was run: as §3
[27] = system: MV4-11; experiment: Induction of apoptosis in human MV4-11 cells after 96 hrs by annexin V-FITC/propidium iodide staining-based flow cytometric method; format: functional, cell-based; how it was run: as §4
[28] = system: MV4-11; experiment: Downregulation of HOXA9 mRNA levels in human MV4-11 cells by qRT-PCR analysis; format: functional, cell-based; how it was run: as §5
[29] = system: MV4-11; experiment: Downregulation of HOXA10 mRNA levels in human MV4-11 cells by qRT-PCR analysis; format: functional, cell-based; how it was run: as §5
[30] = system: MV4-11; experiment: Downregulation of MEIS1 mRNA levels in human MV4-11 cells by qRT-PCR analysis; format: functional, cell-based; how it was run: as §5
[31] = system: MV4-11; experiment: Upregulation of MNDA mRNA levels in human MV4-11 cells by qRT-PCR analysis; format: functional, cell-based
How it was run: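 Treated MV4-11 cells analysed by SYBR Green qRT-PCR, with B2M as internal control. Fold change calculated by the ΔΔCt method. Samples run in triplicate and reported as mean ± SD.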

[32] = biological target: Protein arginine N-methyltransferase 1 (Homo sapiens) (UniProt Q99873); experiment: Inhibition of PRMT1 in human MV411 cells assessed as reduction in H4R3me2a levels after 48 hrs by Western blot analysis; format: cell-based; how it was run: as §2

## CN(C)CCNCc1ccccc1Sc1cccc2ccccc12
[1]
  IC50: 34 µM

## CCCNCc1cc(Br)cc(Br)c1OC
[2]
  inhibition: > 80%

## CN(C)CCNC(=O)c1ccccc1Sc1cccc2ccccc12
[1]
  IC50: > 200 µM

## CCOC(=O)c1c2c3ccccc3c3ccccc3c2cc2[n+]1CCc1ccccc1-2
[1]
  IC50: 53 µM
[2]
  inhibition: > 80%

## CN(C)CCNCc1ccccc1Sc1ccccc1
[1]
  IC50: > 50 µM
[3]
  Activity: inactive
[4]
  inhibition: inactive
[5]
  Activity: inactive
[6]
  Activity: inactive
[7]
  Activity: inactive
[8]
  Activity: inactive
[9]
  Activity: inactive

## CN(C)CCN(C)Cc1ccccc1Sc1ccccc1F
[1]
  IC50: 0.71 µM

## Cc1ccc(-c2cc(CC(=O)c3c(O)cc(O)cc3O)n[nH]2)cc1
[1]
  IC50: 49 µM
[2]
  inhibition: > 80%

## CN(C)CCNC(=O)c1ccccc1Sc1ccccc1
[1]
  IC50: > 50 µM

## CN(C)CCN(C)Cc1ccccc1Sc1ccccc1Cl
[1]
  IC50: 0.39 µM

## CNCCN(C)Cc1ccccc1Sc1ccccc1Cl
[1]
  IC50: 0.006 µM
[10]
  Activity: Active
[11]
  Activity: Active
[12]
  Activity: Dose-dependent effect
[13]
  Activity: Dose-dependent effect
[14]
  Activity: Dose-dependent effect
[15]
  Activity: Dose-dependent effect
[16]
  Activity: Dose-dependent effect
[17]
  Activity: Dose-dependent effect
[18]
  Activity: Dose-dependent effect
[3]
  Activity: Active
[19]
  Activity: Non-Toxic
[20]
  Activity: Non-Toxic
[21]
  Activity: Non-Toxic
[22]
  Activity: Tde
[23]
  IC50: 1.08 µM
[24]
  inhibition: Dose-dependent effect
[25]
  inhibition: Dose-dependent effect
[26]
  Activity: Dose-dependent effect
[27]
  Activity: Dose-dependent effect
[28]
  Activity: Dose-dependent effect
[29]
  Activity: Dose-dependent effect
[30]
  Activity: Dose-dependent effect
[31]
  Activity: Active
[32]
  inhibition: Dose-dependent effect

## CN(C)CCNCc1ccccc1Sc1ccccc1Cl
[1]
  IC50: 54 µM

## c1ccc(COc2cccc(CNCC3CCNCC3)c2)cc1
[1]
  IC50: 147 µM
[2]
  inhibition: > 80%

## CN(C)CCNCc1ccccc1Sc1ccccc1F
[1]
  IC50: 45 µM

## CN(C)CCNC(=O)c1ccccc1Sc1ccccc1Cl
[1]
  IC50: > 50 µM

## COc1ccc(N(C(=O)C2CCCCC2)S(=O)(=O)c2ccccc2)cc1
[2]
  inhibition: > 80%

## CN(C)CCN(C)Cc1ccccc1Sc1cccc2ccccc12
[1]
  IC50: 3 µM
[2]
  inhibition: > 80%
[10]
  Activity: Active
[11]
  Activity: Active

## CN(C)CCNC(=O)c1ccccc1Sc1ccccc1F
[1]
  IC50: > 200 µM

## C=CCOc1ccc(CNCCc2ccc(S(N)(=O)=O)cc2)cc1
[1]
  IC50: 85 µM
[2]
  inhibition: > 80%

## CN(C)CCN(C)Cc1ccccc1Sc1ccccc1
[1]
  IC50: 3.6 µM
